Data on two compounds can be found in PMC4823011 (The American journal of clinical nutrition, 2014).

Several values for one entry are separate records, joined by “and”; a condition that tells them apart may be missing. Equal values may be shown once. Read-outs that look alike come from different tables or passages of the source.

Data set [1] is classed as in vivo, human. Particulars: caplet 855 nmol oral.
Data set [2] is classed as in vivo, human. The essentials:
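Given after a ≥4-wk washout as an IV injection in 1.35 mL sterile saline (pH 7.0, 74 μg folate/mL). Blood was drawn from the opposite arm at 15 min, then every 30 min for 4 h. Plasma M+5/M+0 molar ratios were measured by LC-MS/MS. Amounts were converted to nmol/person from baseline microbiological plasma folate, blood volume and packed cell volume. Half-life came from a one-phase exponential fit to the descending plasma curve.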

The nature of data set [3]: Apparent absorption across the colon calculated with one-compartment model. Format: in vivo, human. The method in brief:
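Enteric-coated caplet with about 12.6% coating mass gain. The absorbed mass was estimated from plasma labeled 5-methyltetrahydrofolate concentration using a three-equation, one-compartment model of small-intestinal folate absorption. Volume of distribution was taken as 387 mL/kg body weight. t_lag, the time plasma enrichment stayed at baseline, was set at 1 h. Plasma was sampled hourly after pyloric passage until 2000, then at 24 and 48 h.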

For data set [4] the following is noted: 684 nmol (320 μg) cecal infusion after bowel cleansing; cited from earlier work.
For data set [5] the following is noted: cited from earlier work.
For data set [6] the following is noted: model parameter; cited from earlier work.
[7] abbreviates: iv 214 nmol, individual subjects A-I.

`Nc1nc2c(c(=O)[nH]1)N(C=O)C(CNc1ccc(C(=O)N[C@@H](CCC(=O)O)C(=O)O)cc1)CN2` (stereo partly drawn) [[^13C5]5-formyltetrahydrofolate, [glutamyl-^13C5]-[6S]-5-formyltetrahydrofolic acid]: in data set [1] (any subject), the “Detection of [13C5]5-formyltetrahydrofolate (parent) in plasma after caplet” value is reported as “did not detect”. In data set [1] (individual subjects A-F), the “Cmax of [13C5]5-methyltetrahydrofolate in plasma” value is 0.5 nmol and 2.0 nmol and 3.7 nmol and 4.0 nmol and 1.6 nmol. In data set [2] (setting [7]), the “5-formyltetrahydrofolate Cmax (labeled, plasma)” value is 20.0 nmol and 10.2 nmol and 20.3 nmol and 7.1 nmol and 15.9 nmol and 14.1 nmol and 7.5 nmol and 10.9 nmol and 15.2 nmol; the “5-methyltetrahydrofolate Cmax (labeled metabolite, plasma)” value is 6.8 nmol and 6.6 nmol and 10.2 nmol and 3.1 nmol and 7.8 nmol and 10.0 nmol and 5.0 nmol and 6.0 nmol and 5.8 nmol. For the same compound, the “5-formyltetrahydrofolate Cmax (labeled, plasma)” value in data set [2] (iv 214 nmol, mean ± SEM, n = 9) turned out to be 13.5 ± 1.6 nmol. The “Plasma enrichment with [13C5]5-formyltetrahydrofolate” value in data set [2] (plasma samples collected immediately after iv injection, mean ± SEM) was found to be 11.6 ± 1.5%. The “Apparent absorption across the colon of the 855-nmol dose” value in data set [3] (caplet, one-compartment model, mean, excludes 2 subjects without plasma response) was 46% and 46.2 ± 16.5%. Further, the bioavailability in data set [3] (human, plasma, oral, 855 nmol) is 34.7 ± 14.3%. The “Rate of folate absorption after bolus infusion directly into the cecum” value in data set [4] is reported as 0.6 ± 0.02 nmol/h. For the same compound, the “Apparent absorption in the small intestine” value in data set [5] (500-nmol orally administered test dose) was 38 ± 6% and 38%. Also, the “Rate of folate absorption across the small intestine” value in data set [5] (oral bolus 421–569 nmol, estimated from published data) is ~ 34 nmol/h.

In the case of `Nc1nc2ncc(CNc3ccc(C(=O)N[C@@H](CCC(=O)O)C(=O)O)cc3)nc2c(=O)[nH]1` [folate], the “Apparent volume of distribution (V)” value in data set [6] is listed as 387 mL/kg body weight.

A word on the bioavailability: it is the share of a dose that reaches the circulation, judged against a reference dose that is usually intravenous.
